Experimental data: ChEMBL document CHEMBL4043206, “Anticancer potential of aminomethylidene-diazinanes I. Synthesis of arylaminomethylidene of diazinetriones and its cytotoxic effects tested in glioblastoma cells” (Bioorg Med Chem, 2017)

How the values were obtained:
[1] = Solubility in water; assay type: physicochemical; conditions: buffer
[2] = Solubility in organic solvents; assay type: physicochemical
LN-229 [3] = assay: Cytotoxicity against human LN229 cells assessed as cell viability at 10 ug/ml incubated for 72 hrs by Guava ViaCount reagent based flow cytometry; assay type: functional; conditions: LN-229, 72 h, read-out: Activity
Method in brief: (§1)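 Cells kept as semi-confluent monolayers in DMEM with 10% FBS, 50 U/ml penicillin and […], at 37 °C under 5% CO₂. Seeded at 2 × 10⁴ cells per well in 24-well plates. Compounds were made up as 10 mg/ml DMSO stocks, diluted into medium to a final 1 or 10 μg/ml, and left on the cells for 72 h.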

LN-229 [4] = assay: Cytotoxicity against human LN229 cells assessed as cell viability at 1 ug/ml incubated for 72 hrs by Guava ViaCount reagent based flow cytometry; assay type: functional; conditions: LN-229, 72 h, read-out: Activity; method in brief: as §1

With `CN1C(=O)C(=CNc2ccccc2)C(=O)N(C)C1=O` the solubility [1] was “Insoluble”, the solubility [2] was “Insoluble” and the viability at 10 µg/mL (LN-229 [3]) was 96.1%. For the same compound, the viability at 1 µg/mL (LN-229 [4]) was 95%.
In the case of `CN1C(=O)/C(=C/Nc2cccc3ccccc23)C(=O)NC1=S`, the viability at 10 µg/mL (LN-229 [3]) is reported as 78.3% and the viability at 1 µg/mL (LN-229 [4]) is reported as 90%.
`O=C1NC(=S)NC(=O)C1=CNc1ccc2cc3ccccc3cc2c1` gave a viability at 10 µg/mL (LN-229 [3]) of 11% and a viability at 1 µg/mL (LN-229 [4]) of 83.3%.
In the case of `O=C1NC(=O)C(=CNc2cccc3c2C(=O)c2ccccc2C3=O)C(=O)N1`, the viability at 10 µg/mL (LN-229 [3]) is reported as 22.1% and the viability at 1 µg/mL (LN-229 [4]) is reported as 31.9%.
Compound `O=C1NC(=S)NC(=O)C1=CNc1ccc(-c2ccccc2)cc1` has a viability at 10 µg/mL (LN-229 [3]) of 13.8% and a viability at 1 µg/mL (LN-229 [4]) of 95.3%.
`CN1C(=O)/C(=C/Nc2ccc3ccccc3c2)C(=O)NC1=S` gave a viability at 10 µg/mL (LN-229 [3]) of 84.5% and a viability at 1 µg/mL (LN-229 [4]) of 94.6%.
With `CN1C(=O)NC(=O)/C(=C\Nc2ccc3ccccc3c2)C1=O` the viability at 10 µg/mL (LN-229 [3]) was 56% and the viability at 1 µg/mL (LN-229 [4]) was 90%.
For `CN1C(=O)NC(=O)/C(=C/Nc2ccccc2)C1=O`, the solubility [1] was “Insoluble”, the solubility [2] was “Insoluble” and the viability at 10 µg/mL (LN-229 [3]) was 95%. It also gave a viability at 1 µg/mL (LN-229 [4]) of 94.9%.
`CN1C(=O)C(=CNc2ccc3c(c2)C(=O)c2ccccc2C3=O)C(=O)N(C)C1=O` showed a viability at 10 µg/mL (LN-229 [3]) of 68.3% and a viability at 1 µg/mL (LN-229 [4]) of 92.4%.
Compound `CN1C(=O)NC(=O)/C(=C\Nc2cccc3ccccc23)C1=O` has a viability at 10 µg/mL (LN-229 [3]) of 94.5% and a viability at 1 µg/mL (LN-229 [4]) of 89%.
With `O=C1NC(=S)NC(=O)C1=CNc1ccc2ccccc2c1` the viability at 10 µg/mL (LN-229 [3]) was 94.4% and the viability at 1 µg/mL (LN-229 [4]) was 96.5%.
`O=C1NC(=S)NC(=O)C1=CNc1cccc2c1C(=O)c1ccccc1C2=O` gave a viability at 10 µg/mL (LN-229 [3]) of 48.6% and a viability at 1 µg/mL (LN-229 [4]) of 65%.
In the case of `CN1C(=O)NC(=O)/C(=C\Nc2ccc(-c3ccccc3)cc2)C1=O`, the viability at 10 µg/mL (LN-229 [3]) is reported as 93.5% and the viability at 1 µg/mL (LN-229 [4]) is reported as 96.9%.
With `CN1C(=O)/C(=C\Nc2ccccc2)C(=O)NC1=S` the solubility [1] was “Insoluble”, the solubility [2] was “Insoluble” and the viability at 10 µg/mL (LN-229 [3]) was 94.3%. The viability at 1 µg/mL (LN-229 [4]) was 94.3%.
With `CN1C(=O)/C(=C/Nc2ccc3c(c2)C(=O)c2ccccc2C3=O)C(=O)NC1=S` the viability at 10 µg/mL (LN-229 [3]) was 17.2% and the viability at 1 µg/mL (LN-229 [4]) was 80.8%.
Work on `O=C1NC(=O)N(c2ccc([N+](=O)[O-])cc2)C(=O)/C1=C/Nc1cccc2c1C(=O)c1ccccc1C2=O` yielded a viability at 10 µg/mL (LN-229 [3]) of 10.4% and a viability at 1 µg/mL (LN-229 [4]) of 75.8%.
For `O=C1NC(=O)N(c2ccccc2)C(=O)/C1=C/Nc1cccc2c1C(=O)c1ccccc1C2=O`, the viability at 10 µg/mL (LN-229 [3]) was 29.2% and the viability at 1 µg/mL (LN-229 [4]) was 66.3%.
With `O=C1NC(=O)N(c2ccccc2)C(=O)/C1=C/Nc1ccc2c(c1)C(=O)c1ccccc1C2=O` the viability at 10 µg/mL (LN-229 [3]) was 76.5% and the viability at 1 µg/mL (LN-229 [4]) was 87.6%.
For `O=C1NC(=O)C(=CNc2ccc3c(c2)C(=O)c2ccccc2C3=O)C(=O)N1`, the viability at 10 µg/mL (LN-229 [3]) was 17.2% and the viability at 1 µg/mL (LN-229 [4]) was 82.9%.
Work on `CN1C(=O)NC(=O)/C(=C\Nc2ccc3cc4ccccc4cc3c2)C1=O` yielded a viability at 10 µg/mL (LN-229 [3]) of 9.4% and a viability at 1 µg/mL (LN-229 [4]) of 60.3%.
`CN1C(=O)/C(=C/Nc2ccc(-c3ccccc3)cc2)C(=O)NC1=S` gave a viability at 10 µg/mL (LN-229 [3]) of 89.6% and a viability at 1 µg/mL (LN-229 [4]) of 97%.
`CN1C(=O)C(=CNc2ccc3cc4ccccc4cc3c2)C(=O)N(C)C1=O` showed a viability at 10 µg/mL (LN-229 [3]) of 60.8% and a viability at 1 µg/mL (LN-229 [4]) of 88.1%.
Work on `CN1C(=O)/C(=C/Nc2ccc3cc4ccccc4cc3c2)C(=O)NC1=S` yielded a viability at 10 µg/mL (LN-229 [3]) of 3.7% and a viability at 1 µg/mL (LN-229 [4]) of 75%.
For `CN1C(=O)NC(=O)/C(=C\Nc2ccc3c(c2)C(=O)c2ccccc2C3=O)C1=O`, the viability at 10 µg/mL (LN-229 [3]) was 28.9% and the viability at 1 µg/mL (LN-229 [4]) was 89.7%.
Work on `CN1C(=O)C(=CNc2ccc(-c3ccccc3)cc2)C(=O)N(C)C1=O` yielded a viability at 10 µg/mL (LN-229 [3]) of 94.6% and a viability at 1 µg/mL (LN-229 [4]) of 94.8%.
Work on `CN1C(=O)C(=CNc2cccc3c2C(=O)c2ccccc2C3=O)C(=O)N(C)C1=O` yielded a viability at 10 µg/mL (LN-229 [3]) of 86.3% and a viability at 1 µg/mL (LN-229 [4]) of 94.7%.
`O=C1NC(=O)N(c2ccc([N+](=O)[O-])cc2)C(=O)/C1=C/Nc1ccc2c(c1)C(=O)c1ccccc1C2=O` showed a viability at 10 µg/mL (LN-229 [3]) of 61.8% and a viability at 1 µg/mL (LN-229 [4]) of 88.2%.
With `O=C1NC(=O)C(=CNc2ccccc2)C(=O)N1` the solubility [1] was “Insoluble”, the solubility [2] was “Insoluble” and the viability at 10 µg/mL (LN-229 [3]) was 96.1%. It also gave a viability at 1 µg/mL (LN-229 [4]) of 96.2%.
With `O=C1NC(=O)C(=CNc2cccc3ccccc23)C(=O)N1` the viability at 10 µg/mL (LN-229 [3]) was 95.1% and the viability at 1 µg/mL (LN-229 [4]) was 93.2%.
For `O=C1NC(=O)C(=CNc2ccc3ccccc3c2)C(=O)N1`, the viability at 10 µg/mL (LN-229 [3]) was 82.4% and the viability at 1 µg/mL (LN-229 [4]) was 92.4%.
`CN1C(=O)C(=CNc2ccc3ccccc3c2)C(=O)N(C)C1=O` gave a viability at 10 µg/mL (LN-229 [3]) of 86.6% and a viability at 1 µg/mL (LN-229 [4]) of 90.5%.
`O=C1NC(=S)NC(=O)C1=CNc1ccc2c(c1)C(=O)c1ccccc1C2=O` gave a viability at 10 µg/mL (LN-229 [3]) of 12.3% and a viability at 1 µg/mL (LN-229 [4]) of 87.4%.
In the case of `CN1C(=O)/C(=C/Nc2cccc3c2C(=O)c2ccccc2C3=O)C(=O)NC1=S`, the solubility [1] is reported as “Insoluble” and the solubility [2] is reported as “Insoluble”.
`O=C1NC(=O)C(=CNc2ccc(-c3ccccc3)cc2)C(=O)N1` showed a viability at 10 µg/mL (LN-229 [3]) of 85.5% and a viability at 1 µg/mL (LN-229 [4]) of 92.6%.
Work on `CN1C(=O)C(=CNc2cccc3ccccc23)C(=O)N(C)C1=O` yielded a viability at 10 µg/mL (LN-229 [3]) of 95.4% and a viability at 1 µg/mL (LN-229 [4]) of 94.5%.
For `O=C1NC(=S)NC(=O)C1=CNc1ccccc1`, the solubility [1] was “Insoluble”, the solubility [2] was “Insoluble” and the viability at 10 µg/mL (LN-229 [3]) was 95.3%. It also gave a viability at 1 µg/mL (LN-229 [4]) of 96.5%.
Compound `CN1C(=O)NC(=O)/C(=C\Nc2cccc3c2C(=O)c2ccccc2C3=O)C1=O` has a viability at 10 µg/mL (LN-229 [3]) of 35.3% and a viability at 1 µg/mL (LN-229 [4]) of 84.8%.
